The values that follow come from ChEMBL document CHEMBL3297709, “High affinity ligands and potent antagonists for the α1D-adrenergic receptor. Novel 3,8-disubstituted [1]benzothieno[3,2-d]pyrimidine derivatives” (Eur J Med Chem, 2014).

Each structure is given as a SMILES string.

What is called Ki is the dissociation constant of the complex between target and ligand, obtained from inhibition or displacement. A low value points to a stronger hold on the target. A word on the pKb: it is the Kb on a negative log10 scale, so that one unit is a factor of ten.

In assay [1] the target is T1, Alpha-1A adrenergic receptor (Homo sapiens, UniProt P35348).
T1 sequence (P35348 whole entry): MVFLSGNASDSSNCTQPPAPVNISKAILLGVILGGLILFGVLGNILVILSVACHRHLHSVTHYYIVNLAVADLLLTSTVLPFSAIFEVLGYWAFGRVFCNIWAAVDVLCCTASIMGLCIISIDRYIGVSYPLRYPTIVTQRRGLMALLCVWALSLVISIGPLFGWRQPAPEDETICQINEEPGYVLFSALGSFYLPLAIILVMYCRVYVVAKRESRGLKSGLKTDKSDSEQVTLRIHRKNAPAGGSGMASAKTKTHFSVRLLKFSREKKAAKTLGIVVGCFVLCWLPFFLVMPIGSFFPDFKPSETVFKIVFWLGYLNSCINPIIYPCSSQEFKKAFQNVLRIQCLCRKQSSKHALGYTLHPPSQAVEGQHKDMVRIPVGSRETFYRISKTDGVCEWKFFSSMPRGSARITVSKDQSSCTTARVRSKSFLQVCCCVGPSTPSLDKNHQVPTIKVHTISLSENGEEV
The experiment in a line: Displacement of [125I]BE2254 from human alpha1a receptor expressed in HEK293 cells. The assay is classed as cell-based. In outline: (§1)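 Membranes from HEK293 cells stably transfected with human α1A, α1B or α1D receptor cDNA, selected under 400 µg/mL geneticin. Competition against 50 pM [125I]BE2254; nonspecific binding defined with 10 µM phentolamine. Curves fitted by nonlinear regression. Mean ± SE of three experiments run in duplicate.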

For assay [2], the target named is T2, Alpha-1D adrenergic receptor (Homo sapiens, UniProt P25100).
T2 sequence (P25100 whole entry): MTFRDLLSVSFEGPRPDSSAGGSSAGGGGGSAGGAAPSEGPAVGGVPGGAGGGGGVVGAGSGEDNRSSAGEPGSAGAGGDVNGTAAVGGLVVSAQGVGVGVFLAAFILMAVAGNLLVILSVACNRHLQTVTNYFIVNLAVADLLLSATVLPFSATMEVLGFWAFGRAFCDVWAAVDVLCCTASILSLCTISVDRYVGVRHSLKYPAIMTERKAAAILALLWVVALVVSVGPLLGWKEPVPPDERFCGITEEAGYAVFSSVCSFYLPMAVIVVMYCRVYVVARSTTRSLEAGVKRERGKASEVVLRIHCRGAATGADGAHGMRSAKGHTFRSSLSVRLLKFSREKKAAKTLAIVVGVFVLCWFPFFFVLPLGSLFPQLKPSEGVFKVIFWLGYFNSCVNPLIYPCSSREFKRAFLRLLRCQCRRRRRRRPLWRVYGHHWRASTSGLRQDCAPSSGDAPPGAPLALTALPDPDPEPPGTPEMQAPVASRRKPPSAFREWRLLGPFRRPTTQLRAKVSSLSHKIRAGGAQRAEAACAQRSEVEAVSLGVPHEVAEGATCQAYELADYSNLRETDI
The experiment in a line: Displacement of [125I]BE2254 from human alpha1d receptor expressed in HEK293 cells. The assay is classed as cell-based. In outline: as §1

The target in assay [3] is T3, Alpha-1B adrenergic receptor (Homo sapiens, UniProt P35368).
T3 sequence (P35368 whole entry): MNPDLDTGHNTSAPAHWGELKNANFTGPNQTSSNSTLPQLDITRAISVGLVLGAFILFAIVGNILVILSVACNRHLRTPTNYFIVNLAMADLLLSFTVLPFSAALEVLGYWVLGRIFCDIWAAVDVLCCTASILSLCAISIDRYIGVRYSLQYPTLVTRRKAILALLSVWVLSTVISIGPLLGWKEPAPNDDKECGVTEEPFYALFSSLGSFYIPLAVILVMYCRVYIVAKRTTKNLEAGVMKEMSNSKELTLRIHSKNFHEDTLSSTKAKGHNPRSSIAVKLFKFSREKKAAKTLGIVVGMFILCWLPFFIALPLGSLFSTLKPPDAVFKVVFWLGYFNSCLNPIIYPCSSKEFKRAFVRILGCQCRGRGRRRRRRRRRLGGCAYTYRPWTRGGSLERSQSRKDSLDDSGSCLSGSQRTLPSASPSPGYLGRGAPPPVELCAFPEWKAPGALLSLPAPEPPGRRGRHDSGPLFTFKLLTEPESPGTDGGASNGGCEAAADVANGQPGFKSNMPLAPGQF
Briefly: Displacement of [125I]BE2254 from human alpha1b receptor expressed in HEK293 cells. It is filed as cell-based. In outline:
as §1
For orientation: Loss of bound radioactivity is the signal in a displacement assay; it reports binding, not function.

Assay [4] has as its target T4, Alpha-1A adrenergic receptor (Rattus norvegicus) (UniProt P43140).
T4 sequence (whole entry): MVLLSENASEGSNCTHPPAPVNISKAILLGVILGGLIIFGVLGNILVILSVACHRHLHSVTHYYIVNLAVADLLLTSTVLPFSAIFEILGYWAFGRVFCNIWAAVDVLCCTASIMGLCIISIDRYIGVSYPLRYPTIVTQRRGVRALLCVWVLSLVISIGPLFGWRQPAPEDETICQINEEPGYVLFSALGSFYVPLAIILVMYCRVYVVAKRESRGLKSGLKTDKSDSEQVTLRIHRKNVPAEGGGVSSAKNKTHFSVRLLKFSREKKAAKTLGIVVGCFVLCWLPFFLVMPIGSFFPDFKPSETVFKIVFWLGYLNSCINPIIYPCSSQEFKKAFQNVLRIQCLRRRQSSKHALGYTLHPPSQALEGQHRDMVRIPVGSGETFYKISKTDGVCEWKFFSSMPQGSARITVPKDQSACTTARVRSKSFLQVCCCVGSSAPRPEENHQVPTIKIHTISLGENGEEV
Briefly: Antagonist activity at alpha1A adrenoceptor in Wistar rat vas deferens assessed as noradrenaline induced contractions. In outline:
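Male Wistar rat (275-300 g) prostatic vas deferens in 20 mL organ bath, physiological salt solution, 37 °C, 5% CO2:95% O2, pH 7.4. Primed twice with 10 µM (-)-NA, 45 min wash/equilibration, then cumulative (-)-NA curve recorded isotonically. Antagonist incubated 30–60 min before repeat curve. pKb = log(DR-1) - log[B] from ED50 ratio; mean ± SE of 4–5 experiments.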

For assay [5], the target named is T5, Alpha-1D adrenergic receptor (Rattus norvegicus) (UniProt P23944).
T5 sequence (whole entry): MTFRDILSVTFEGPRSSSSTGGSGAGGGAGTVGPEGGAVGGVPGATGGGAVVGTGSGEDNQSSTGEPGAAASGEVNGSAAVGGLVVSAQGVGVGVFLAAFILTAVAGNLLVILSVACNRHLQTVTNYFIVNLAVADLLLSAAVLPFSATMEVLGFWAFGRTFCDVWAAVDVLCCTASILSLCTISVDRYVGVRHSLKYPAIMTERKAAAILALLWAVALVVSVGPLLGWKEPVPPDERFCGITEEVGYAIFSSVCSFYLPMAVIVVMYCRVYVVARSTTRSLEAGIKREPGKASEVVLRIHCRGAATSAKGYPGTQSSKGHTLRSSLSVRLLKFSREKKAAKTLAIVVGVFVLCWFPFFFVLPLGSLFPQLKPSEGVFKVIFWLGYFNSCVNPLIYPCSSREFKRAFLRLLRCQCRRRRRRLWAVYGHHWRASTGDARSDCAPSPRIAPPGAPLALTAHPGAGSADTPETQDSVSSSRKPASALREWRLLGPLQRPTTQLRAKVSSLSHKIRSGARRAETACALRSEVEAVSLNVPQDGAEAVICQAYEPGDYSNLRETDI
The experiment in a line: Antagonist activity at alpha1D adrenoceptor in Wistar rat thoracic aorta assessed as noradrenaline induced contractions. The gist of the method:
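Endothelium-denuded helicoidal thoracic aorta strips (15 x 3 mm) from male Wistar rats, Krebs solution, 1 g tension, ≥2 h equilibration. Cumulative (-)-NA curves recorded isometrically at 1 h intervals, third as control. Antagonist equilibrated 60 min before fourth curve. NA solutions held 0.05% Na2S2O4. pKb = log(DR-1) - log[B]; mean ± SE of 4–5 experiments.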

Assay [6] deals with T6, Alpha-1B adrenergic receptor (Rattus norvegicus) (UniProt P15823).
T6 sequence (whole entry): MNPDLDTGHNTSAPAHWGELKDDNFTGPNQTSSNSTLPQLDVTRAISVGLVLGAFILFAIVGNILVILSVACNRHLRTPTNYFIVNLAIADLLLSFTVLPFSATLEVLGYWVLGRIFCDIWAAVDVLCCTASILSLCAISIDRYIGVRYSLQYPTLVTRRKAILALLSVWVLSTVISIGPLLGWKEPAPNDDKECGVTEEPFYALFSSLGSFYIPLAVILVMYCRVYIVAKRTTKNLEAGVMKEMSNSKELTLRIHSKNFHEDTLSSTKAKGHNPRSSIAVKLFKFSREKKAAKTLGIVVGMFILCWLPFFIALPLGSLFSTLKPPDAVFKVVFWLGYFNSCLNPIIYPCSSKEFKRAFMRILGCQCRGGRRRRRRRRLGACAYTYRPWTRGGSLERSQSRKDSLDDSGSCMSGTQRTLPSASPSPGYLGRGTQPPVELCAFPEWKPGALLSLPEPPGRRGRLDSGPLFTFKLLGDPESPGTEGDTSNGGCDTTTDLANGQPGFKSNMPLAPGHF
The experiment in a line: Antagonist activity at alpha1B adrenoceptor in Wistar rat spleen assessed as phenylephrine induced contractions. In outline:
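Wistar rat spleen strips under 1 g resting tension, equilibrated 2 h, with 4 µM (±)-propranolol to block β-adrenoceptors. Cumulative phenylephrine curves measured isometrically at 30 min intervals, first discarded, second as control. Antagonist incubated 30–60 min before repeat curve. pKb from ED50 dose ratio via pKb = log(DR-1) - log[B]; mean ± SE of 4–5 experiments.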

For the molecule `COc1ccccc1N1CCN(CCn2c(C)nc3c(sc4ccc(NC(=O)Cc5ccccc5)cc43)c2=O)CC1`, the results for the Ki in assay [1], in assay [2] and in assay [3] were 3.39 nM, 3.31 nM and 30.2 nM, respectively.
Consider `COc1ccccc1N1CCN(CCn2c(=O)[nH]c3c(sc4ccc(NC(=O)CCCc5ccccc5)cc43)c2=O)CC1`, for which the figures for the Ki in assay [1], in assay [2] and in assay [3] were 7.08 nM, 3.24 nM and 33.9 nM, respectively.
On to `COc1ccccc1N1CCN(CCn2c(C)nc3c(sc4ccc(NC(=O)CCCNC(=O)Cc5ccccc5)cc43)c2=O)CC1`, for which the figures for the Ki in assay [1], in assay [2] and in assay [3] were 1 nM, 2.29 nM and 7.59 nM, respectively.
As for `COc1ccccc1N1CCN(CCn2c(C)nc3c(sc4ccc(NC(=O)c5ccccc5)cc43)c2=O)CC1`, the values for the Ki in assay [1], in assay [2] and in assay [3] were 3.89 nM, 5.01 nM and 38.9 nM, respectively.
Turning to `COc1ccccc1N1CCN(CCn2c(=O)[nH]c3c(sc4ccc(NC(=O)CCCN(C)C)cc43)c2=O)CC1`, the Ki in assay [1] was 1.7 nM; in assay [2], 1.66 nM; in assay [3] it was 1.66 nM.
In the case of `COc1ccccc1N1CCN(CCn2c(=O)[nH]c3c(sc4ccc(NC(=O)Cc5ccccc5)cc43)c2=O)CC1`, the Ki in assay [1] was 1.48 nM; in assay [2] it was 0.912 nM; in assay [3], 28.2 nM.
Take `COc1ccccc1N1CCN(CCn2c(=O)[nH]c3c(sc4ccc(NC(=O)CCC(=O)NCc5ccccc5)cc43)c2=O)CC1`: the Ki was 1.1 nM in assay [1], 0.372 nM in assay [2] and 2.69 nM in assay [3].
Turning to `COc1ccccc1N1CCN(CCn2c(C)nc3c(sc4ccc(NC(=O)CCCC(=O)NCc5ccccc5)cc43)c2=O)CC1`, the Ki in assay [1] is 3.55 nM; in assay [2], 5.5 nM; in assay [3], 19.1 nM.
Take `COc1ccccc1N1CCN(CCn2c(=O)[nH]c3c(sc4ccc(NC(=O)c5ccccc5)cc43)c2=O)CC1`: the Ki in assay [1] was 1.1 nM; in assay [2], 0.575 nM; in assay [3], 10 nM.
For the molecule `COc1ccccc1N1CCN(CCn2c(=O)[nH]c3c(sc4ccccc43)c2=O)CC1`, the pKb in assay [4] amounted to 8.61; in assay [5], 8.89; in assay [6], 8.44.
As to `COc1ccccc1N1CCN(CCn2c(=O)[nH]c3c(sc4ccc(NC(=O)CCCN(C)Cc5ccccc5)cc43)c2=O)CC1`, the inhibition constant (Ki) in assay [1] was 6.92 nM; in assay [2] it was 4.07 nM; in assay [3] it was 7.41 nM.
Turning to `COc1ccccc1N1CCN(CCn2c(C)nc3c(sc4ccc(NC(=O)CCCC(=O)NCCc5ccccc5)cc43)c2=O)CC1`, the Ki in assay [1] is 0.912 nM; in assay [2], 0.759 nM; in assay [3], 6.46 nM.
For `COc1ccccc1N1CCN(CCn2c(=O)[nH]c3c(sc4ccc(NC(=O)CCCCc5ccccc5)cc43)c2=O)CC1`, the Ki in assay [1] is 5.25 nM; in assay [2], 1.17 nM; in assay [3] it was 36.3 nM.
For the molecule `COc1ccccc1N1CCN(CCn2c(=O)[nH]c3c(sc4ccc(NC(=O)CCCC(=O)NCCc5ccccc5)cc43)c2=O)CC1`, the Ki was 1.62 nM in assay [1], 1 nM in assay [2] and 6.46 nM in assay [3].
